Shown are actives, neighbours in structure and some others; about 2.6% of the full set was active somewhere.
rCAG RNA binder: r(CAG) repeat RNA binding. 370,000 tested, 1.3% active. TO-PRO-1 dye displacement fluorescence. inhibition, % at 3 µM;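 active = inhibition above the plate cutoff, the mean of all test compounds on that plate plus 3 SD, cut at about 35% in these data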;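 also: 0% = DMSO alone and 100% = 100 µM mitoxantrone as full dye displacement; higher means more dye released from RNA so lower well fluorescence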
ABHD5-PLIN5 inh: inhibitors of human ABHD5-perilipin-5 interaction; Q00G26+Q8WTS1; Split G. princeps luciferase complementation, luminescence, 4 h; inhibition, % at 4 µM; 360,000 tested, 0.78% active;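 active = inhibition above the mean inhibition across every tested compound plus 3 SD, cut at about 22% in these data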;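 also: 0% = DMSO only wells and the 100% control is not disclosed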
Target sequence (Q00G26 whole entry, looked up): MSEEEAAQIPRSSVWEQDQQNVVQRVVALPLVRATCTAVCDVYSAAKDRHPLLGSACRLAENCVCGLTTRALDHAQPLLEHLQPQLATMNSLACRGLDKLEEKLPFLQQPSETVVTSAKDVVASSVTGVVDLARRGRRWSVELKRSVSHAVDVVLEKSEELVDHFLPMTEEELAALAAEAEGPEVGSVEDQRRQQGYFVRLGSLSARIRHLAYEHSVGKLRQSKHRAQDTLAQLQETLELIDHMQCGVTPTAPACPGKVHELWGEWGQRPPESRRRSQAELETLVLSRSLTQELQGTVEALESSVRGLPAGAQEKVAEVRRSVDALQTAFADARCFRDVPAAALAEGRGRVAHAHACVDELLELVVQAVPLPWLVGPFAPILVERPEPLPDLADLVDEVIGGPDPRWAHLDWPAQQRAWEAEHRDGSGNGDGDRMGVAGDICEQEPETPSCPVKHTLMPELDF
Target sequence (Q8WTS1 whole entry, looked up): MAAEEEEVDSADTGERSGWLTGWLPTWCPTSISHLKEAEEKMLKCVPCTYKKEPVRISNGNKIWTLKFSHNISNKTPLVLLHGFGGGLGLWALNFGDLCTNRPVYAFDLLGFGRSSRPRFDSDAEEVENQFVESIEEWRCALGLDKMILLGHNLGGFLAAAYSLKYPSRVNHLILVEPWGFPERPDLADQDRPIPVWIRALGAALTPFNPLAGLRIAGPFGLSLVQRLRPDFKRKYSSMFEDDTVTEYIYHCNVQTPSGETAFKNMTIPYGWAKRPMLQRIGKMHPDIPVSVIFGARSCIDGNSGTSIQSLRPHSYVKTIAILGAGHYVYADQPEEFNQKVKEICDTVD
core dimer inh: HCV core protein dimerization inhibition. AID 1899. TR-FRET GST/Flag-core106 dimerization, 1536-well. 300,000 tested, 0.33% active. inhibition, % at 5 µM;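 active = inhibition above the mean of all tested compounds plus 3 SD, set per screening campaign, cut at about 45% in these data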
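Material: GST/Flag-tagged HCV core106 proteins. Incubation: 4 h, 22.5 °C incubation. Read-out basis: inhibition (%) from 671 over 617 nm ratio. Measured by: TR-FRET, excitation 340 nm, emission 617 and 671 nm.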
NadD inh: NadD (S. aureus) enzyme inhibition; purified NadD enzyme, colorimetric absorbance read-out; inhibition, % at 20 µM; 360,000 tested, 0.78% active; in the data active = inhibition above about 26%
ABHD5-PLIN5 conf: ABHD5-PLIN5 interaction inhibition, confirmed; shares compounds with ABHD5-PLIN5 inh; AID 651612; biochemical ABHD5-PLIN5 interaction, luminescence; 2,200 tested, 67% active; inhibition, % at 4 µM; in the data active = inhibition above about 23%;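 also: 0% = DMSO vehicle wells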
HNF4 split-luc: counter-screen for ABHD5-PLIN5 inhibitors: HNF4 split-luciferase. shares compounds with ABHD5-PLIN5 inh. HNF4 dimerization, luminescence, biochemical. inhibition, % at 4 µM. 2,200 tested, 77% active. AID 651674;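 active = mean inhibition across replicate wells exceeding the computed hit threshold, cut at about 13% in these data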;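 also: light from luciferase halves that rejoin when HNF4 fusion proteins dimerize; 0% = DMSO only wells and the 100% control is not given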
* hit, by the source's call; . = not tested or not shown.

SMILES	rCAG RNA binder	ABHD5-PLIN5 inh	core dimer inh	NadD inh	ABHD5-PLIN5 conf	HNF4 split-luc
COc1ccccc1-c1cc(SC)c(C#N)c(=O)o1	1	67*	-2	-2	89*	93*
CCCC(=O)Nc1nnc(S(=O)(=O)N(C)Cc2ccco2)s1	.	41*	18	-2	30*	56*
Cc1ccc2nc(N3C(=O)C(O)=C(C(=O)c4ccc(C)o4)C3c3ccco3)sc2c1 (centres undefined)	31	4	.	26	.	.
CCCCCCCCN1C(=O)[C@H](CC(=O)NCc2ccc(C)o2)C[C@@]2(C(=O)OC)CCCCC=C12	5	36*	.	12	23*	7
COC(=O)[C@]12C[C@H](CC(=O)NCCC(C)C)C(=O)N(Cc3ccco3)C1=C[C@H](COCc1ccccc1)O[C@@H]2C	3	.	.	.	.	.
COC(=O)c1cccc2c([N+](=O)[O-])c(NC(C)=O)cc(C(=O)OC)c12	1	.	.	.	.	.
CC1=NNC(=O)/C1=C\c1cn(-c2ccccc2)nc1-c1ccc(Cl)cc1	7	32*	22	4	56*	91*
COC(=O)c1c(-c2cc(C)ccc2C)csc1NC(=O)C1CC=CCC1C(=O)O (centres undefined)	30	0	9	6	.	.
COc1cc(OC)cc(-c2nnc(Nc3nc4c(F)cccc4s3)o2)c1	25	-2	6	22	.	.
CCCCn1c(SCC(=O)NCc2ccco2)nnc1-c1ccoc1C	4	24*	8	20	55*	28*
COc1ccc(/C=C/C(=O)NCCc2ccc(OC)c(OC)c2)cc1	-8	-6	-1	-11	.	.
CCC1=NN2C(=N)/C(=C\c3ccc(OCCOc4ccc(NC(C)=O)cc4)cc3)C(=O)N=C2S1	15	-2	0	13	.	.
COC(=O)[C@]12C[C@H](CC(=O)N3CCOCC3)C(=O)N(CCC3=CCCCC3)C1=C[C@H](C(C)C)O[C@@H]2C1CC1	3	.	.	.	.	.
COc1cc(C)c2sc3ccccc3c(=O)c2c1NCCN(C)C	10	32*	.	0	27*	8
O=C1CCCC2=C1C(c1ccncc1)c1c(nc(SCc3ccccc3Cl)[nH]c1=O)N2 (centres undefined)	8	17	7	23	.	.
O=[N+]([O-])c1ccc(S(=O)(=O)c2cccc(C(F)(F)F)c2)nc1	.	52*	-1	4	88*	113*
O=C(OCC(=O)N1CCN(S(=O)(=O)c2ccc(Cl)cc2)CC1)c1cccc(OC(F)F)c1	-5	1	9	-6	.	.
O=C(CSc1nnc(-c2ccccc2)n1-c1ccc(Cl)cc1)c1ccccc1Br	15	.	.	.	.	.
O=C1Nc2ccccc2/C1=C\C(=O)c1ccccc1	8	50*	-6	-5	82*	96*
COC(=O)C1CN(Cc2cn(CCC3OCCO3)nn2)CCS(=O)(=O)N1Cc1ccccc1 (centres undefined)	1	.	.	.	.	.
CCCCN1CN2Cc3ccc(C)cc3C2CS1(=O)=O (centres undefined)	6	.	.	.	.	.
N#C/C(=C/c1ccc(N2CCOCC2)o1)C(=O)NC1CCCCC1	-29	27*	-9	6	13	34*
Cc1ccc(/C=C2/NC(=O)N(Cc3ccc(Br)cc3)C2=O)o1	19	55*	-1	5	63*	93*
COc1ccc(OC)c2cc3ccccc3cc12	5	48*	.	7	67*	12
O=[N+]([O-])c1ccc(Sc2ccncn2)c([N+](=O)[O-])c1	3	29*	.	-6	41*	41*
SMILES	rCAG RNA binder	ABHD5-PLIN5 inh	core dimer inh	NadD inh	ABHD5-PLIN5 conf	HNF4 split-luc
COc1c(C=NNC(N)=O)c(OC)c(OC)c2c1CCO2	0	-5	.	1	.	.
CCCN1C(=O)S/C(=C\c2ccc(N3CCOCC3)o2)C1=O	10	74*	-24	6	54*	109*
O=C(O)C1=CC[C@@H](c2ccc(Cl)cc2)N(S(=O)(=O)c2ccc(Cl)cc2)[C@H]1c1cccc(Cl)c1	14	10	22	11	.	.
COc1cc(O)c(C(=O)/C=C/c2ccccc2)c(OC)c1	5	27*	2	2	50*	44*
COC(=O)C(=Cc1ccc(-c2ccsc2C(=O)OC)o1)C(=O)OC	-3	23*	2	-5	24*	37*
CCN(Cc1ccccc1)C(=O)CCCN1C(=O)COc2ccc(C)cc21	-2	.	.	.	.	.
CCOC(=O)c1c(N2C(=O)Nc3ccccc3N2O)sc2c1CCCCC2	27	0	16	2	.	.
O=C(N[C@@H](Cc1ccccc1)C(=O)CCl)OCc1ccccc1	1	65*	23	1	96*	106*
COc1cc(/C=C2\CC/C(=C\c3cc(OC)c(OC)c(OC)c3)C2=O)cc(OC)c1OC	5	3	7	-11	.	.
COc1cc(/C=C(/C(=O)c2cccs2)c2nc3ccccc3[nH]2)ccc1O	10	35*	-1	14	76*	68*
CCc1cc(C(c2ccc(OC)c(OC)c2)N2CCOCC2)c(NC(=O)c2ccccc2)s1 (centres undefined)	4	33*	2	5	99*	86*
O=C(NCc1ccccc1)C(c1cccc2ccccc12)n1c(=O)c(-c2ccccc2)nc2ccccc21 (centres undefined)	7	8	.	.	.	.
Cc1ccc2cc(/C=C/C(=O)c3ccco3)c(Cl)nc2c1	3	45*	6	2	96*	99*
COC(=O)C(CCC(=O)CN1C(=O)c2ccccc2C1=O)N1C(=O)c2ccccc2C1=O (centres undefined)	0	-4	.	0	.	.
COC(=O)c1ccc2nc(-c3ccco3)c(Cc3cccc(F)c3)n2c1	20	57*	.	22	48*	83*
O=C(O)CCc1ccc(-c2ccccc2)o1	8	38*	2	2	24*	48*
COc1ccccc1CNc1nc(NCc2ccc3occc3c2)c2sccc2n1	3	24*	.	29	8	16*
COc1ccc(OC(=O)c2cnc3n(c2=O)CCS3)cc1	2	41*	-2	0	0	1
CCCNC(=O)C1(C)CCCN(C(=O)c2cc(F)cc(F)c2)C1 (centres undefined)	1	2	.	-6	.	.
COC(=O)CCN(Cc1cccc(OC)c1OC)S(=O)(=O)c1ccccc1Br	3	.	.	.	.	.
O=C(c1ccccc1)c1ccccc1N1C(=O)C=CC1=O	11	44*	6	5	45*	105*
O=C(NCc1ccccc1)C(c1cc2ccccc2o1)n1c(=O)c(-c2ccco2)nc2ccccc21 (centres undefined)	31	91*	.	.	62*	15*
CC(=O)N1CCC(C(=O)N2c3ccccc3N=C(c3ccc4c(c3)OCO4)C2C(=O)NCc2ccccc2)CC1 (centres undefined)	5	19	.	.	.	.
COc1ccc(OC)c(NC(=O)CN2C(=O)CSc3ccc(S(=O)(=O)N4CCCC4)cc32)c1	2	54*	-1	-5	1	7
Cc1cc(NC(=O)c2ccc(S(=O)(=O)N3CCOCC3)cc2)no1	-1	5	-1	0	.	.
COC(=O)c1cc(C)nc2c1C(=O)C(=O)C=C2N1CCOCC1	1	39*	36	7	73*	53*
Cn1c(=O)oc2cc(S(=O)(=O)N3CCN(c4cccc(C(F)(F)F)c4)CC3)ccc21	5	.	.	.	.	.

Assay outcomes from PubChem BioAssay.
